Compound activity as filed in PubChem.
Hits are enriched below; roughly 2.4% of the tested compounds scored in any of these assays.
MT1-MMP act inh: MT1-MMP (human) activation inhibition. HT1080 RFP-PRO-GFP cells, GFP/RFP ratio fluorescence, overnight; percent of plate control window, DMSO zero. GFP/RFP ratio change, % at 20 µM. 360,000 tested, 0.061% active. AID 651647;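 active means GFP/RFP ratio change of at least 30% with cell ATP level not reduced by more than half and red fluorescence within 50% of control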
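Test system: HT1080 cells expressing an RFP-PRO-GFP fluorescent reporter construct / Compound dosing: single-point 20 µM compound, 1% DMSO / Schedule: cells overnight before dosing, compound overnight, 37 °C, 5% CO2 / Evaluation: GFP/RFP fluorescence ratio / Control set: DMSO and RFP-L50D-GFP cell wells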
NRP1-CendR mod: NRP-1/CendR interaction modulation. 360,000 tested, 0.85% active. AID 602438. FAM-RPARPAR peptide binding to NRP-1, fluorescence polarization. O14786. inhibition, % at 25 µM;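 active means inhibition or corrected inhibition above about 18%, plus a signal ratio from 0.5 to 1.5, limit read from the data, passing the limit was not always enough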
Target sequence (O14786 whole entry, looked up): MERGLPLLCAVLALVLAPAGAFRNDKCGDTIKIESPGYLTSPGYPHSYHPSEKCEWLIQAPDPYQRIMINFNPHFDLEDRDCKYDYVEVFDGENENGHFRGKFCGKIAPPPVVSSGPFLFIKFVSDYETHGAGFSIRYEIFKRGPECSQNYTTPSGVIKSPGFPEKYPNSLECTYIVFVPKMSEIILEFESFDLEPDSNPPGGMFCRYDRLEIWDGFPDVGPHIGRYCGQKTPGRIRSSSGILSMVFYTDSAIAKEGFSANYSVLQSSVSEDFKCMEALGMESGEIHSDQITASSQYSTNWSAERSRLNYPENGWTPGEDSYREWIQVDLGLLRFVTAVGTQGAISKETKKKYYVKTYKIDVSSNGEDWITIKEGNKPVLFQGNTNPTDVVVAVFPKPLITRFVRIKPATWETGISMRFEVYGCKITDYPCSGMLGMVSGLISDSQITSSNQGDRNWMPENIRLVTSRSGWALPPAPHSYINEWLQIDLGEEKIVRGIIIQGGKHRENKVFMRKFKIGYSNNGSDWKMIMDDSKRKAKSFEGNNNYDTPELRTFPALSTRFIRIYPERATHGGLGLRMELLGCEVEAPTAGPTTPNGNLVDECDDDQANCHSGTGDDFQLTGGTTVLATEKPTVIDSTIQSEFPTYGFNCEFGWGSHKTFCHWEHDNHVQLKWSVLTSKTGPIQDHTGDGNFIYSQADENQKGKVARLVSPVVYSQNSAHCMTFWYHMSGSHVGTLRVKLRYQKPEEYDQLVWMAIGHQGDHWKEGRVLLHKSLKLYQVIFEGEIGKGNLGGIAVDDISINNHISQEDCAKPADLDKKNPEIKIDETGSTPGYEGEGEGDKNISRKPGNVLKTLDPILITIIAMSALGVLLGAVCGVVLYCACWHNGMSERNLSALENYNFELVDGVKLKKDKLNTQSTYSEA
DAGLB inh: blocks human DAGLB lipase activity; HEK293T DAGLB membrane lysate, EnzChek fluorogenic substrate; inhibition, % at 5.17 µM; 340,000 tested, 0.059% active; AID 504411; in the data active means inhibition above about 34%
beta cell repl: inducers of beta-cell replication in MIN6 cells; MIN6 cells proliferation, ATPlite luminescence, 48 h; cells starved in 0.2% serum; 100% = growth in 10% serum; proliferation, % at 10 µM; 330,000 tested, 0.29% active;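 active means compounds whose signal lies at least 3.5 SD above the mean of all wells on their plate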
SENP1 inh: SENP1 (human) catalytic domain inhibition | Q9P0U3 | recombinant SENP1 catalytic domain, CyPet-SUMO1-YPet FRET cleavage | 360,000 tested, 0.21% active | inhibition, % at 10 µM;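 active means inhibition at least 30% at 10 µM, raw YFP signal under a set limit, fluorescence ratio 0.5 to 1.5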
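Test system: hSENP1 catalytic domain, recombinant; Amount: 20 pM final SENP1 enzyme; Medium: Tris pH 8 buffer plus EDTA, NaCl, BME, BSA, NP40, catalase; Schedule: 50 min enzyme reaction, room temperature, light-protected; Technique: FRET fluorescence in CFP and YFP emission channels; Controls: no-enzyme wells low, DMSO-plus-enzyme wells high control.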
Myeloid diff MLP: compounds promoting myeloid differentiation | 360,000 tested, 1% active | ER-HoxA9 myeloid progenitors, lysozyme-GFP differentiation, flow cytometry | calls only at 10 µM;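 active means normalized GFP-positive differentiation at or above the plate's own cutoff, the solvent-only control mean plus 3 SD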;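 further: cells exposed to compound for four days before flow analysis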
Hits are given with their value; - = inactive; ? = inconclusive; . = no result shown; + = active, no number; ! = not confirmed by another sample.

SMILES	MT1-MMP act inh	NRP1-CendR mod	DAGLB inh	beta cell repl	SENP1 inh	Myeloid diff MLP
CCOC(=O)N1CCN(C(=O)C2CCN(C(=O)c3ccccc3C)CC2)CC1	-	-	-	.	-	-
Cc1nn(C)c(C(=O)NC2C3CC4CC(C3)CC2C4)c1Cl (stereo unspecified)	-	-	-	7.7	-	-
CCCN1Cc2cccc(C(N)=O)c2C1=O	-	49.2	-	-	-	-
CCOC(=O)C1CCN(c2ncnc3c2[nH]c2cccc(OC)c23)CC1	-	-	-	-	-	-
CSCC(C)N1CCC(n2nccc2NC(=O)CCOc2ccccc2)CC1 (stereo unspecified)	-	21.9	-	-	-	-
C=CCN(CC=C)C(=S)Nc1ccc2nsnc2c1	-	30.2	-	-	-	-
CCc1cccc(NC(=O)CN(c2ccc(C)cc2)S(=O)(=O)c2c(C)noc2C)c1	-	-	-	-	-	-
CCN(CC(=O)Nc1c(F)cccc1F)C(=O)c1ccc(Cl)c(S(=O)(=O)N2CCCCC2)c1	-	-	-	-	-	-
COc1ccccc1NS(=O)(=O)c1ccc(O)c(C(=O)OCC(=O)N2CCc3ccccc32)c1	-	-	-	-	-	-
CN(CC(=O)Nc1cc(S(=O)(=O)N2CCCCCC2)ccc1Cl)Cc1ccc2c(c1)OCO2	-	-	-	-	-	-
O=C(CCc1ccc(S(=O)(=O)N2CCOCC2)cc1)Nc1ccc2c(c1)OCCO2	-	-	-	-	-	-
CC(=O)C1=C(C)NC(SCC(=O)c2ccc(Cl)c(Cl)c2)=C(C#N)C1c1ccco1 (stereo unspecified)	-	-	-	-	-	+
CCCn1cc(SCC(=O)NC2CCCC2)c2ccccc21	-	-	-	-	-	-
COc1ccc(C2CC(=O)Oc3cc(C)c(Cl)cc32)cc1 (stereo unspecified)	-	-	-	.	-	-
CCCN(C(=O)COC(=O)COc1c(C)cccc1C)c1c(N)n(Cc2ccccc2)c(=O)[nH]c1=O	-	-	-	-	-	-
Cc1ccc(Cc2c(-c3ccco3)nc3c(C)cc(Br)cn23)cc1	-	-	.	.	-	+
O=C1C2C3C=CC(CC3)C2S(=O)(=O)C2C3C=CC(CC3)C12 (stereo unspecified)	-	-	-	.	-	-
O=C(NNC(=O)c1ccc(NC(=O)c2ccccc2)cc1)Nc1ccccc1	-	-	-	-	-	+
CCc1cc(=O)oc2cc(OCc3ccc(C(=O)O)o3)ccc12	-	-	-	-	-	+
CCOc1ccc(/C=C(\C#N)C(=O)c2c(C)[nH]c3ccccc23)cc1OC	-	-	-	-	-	-
CCCN1Cc2cccc(C(=O)Nc3ccc(C)cc3)c2C1=O	-	-	-	-	-	-
Cc1onc(-c2c(Cl)cccc2Cl)c1C(=O)NCCCN1CCOCC1	-	-	-	-	-	-
Cc1c(CCOC(=O)CC23CC4CC(CC(C)(C4)C2)C3)sc[n+]1CC(=O)c1ccccc1	-	-	-	-	-	-
O=C(c1cccc(S(=O)(=O)N2CCCC2)c1)N1CCOCC1	-	-	-	-	-	-
COC(=O)c1ccc(NC(=O)Nc2ccc(F)cc2)cc1	-	26	-	-	-	-
SMILES	MT1-MMP act inh	NRP1-CendR mod	DAGLB inh	beta cell repl	SENP1 inh	Myeloid diff MLP
COc1cc(N=Nc2cccc(S(N)(=O)=O)c2)c2ccccc2c1N	-	-	-	.	48.0	+
Cc1ccc(S(=O)(=O)c2ncccc2[N+](=O)[O-])cc1	-	-	-	-	-	?
O=C(CSc1ccc(Cl)cc1)Nn1cnnc1	-	-	-	-	-	+
COc1ccc(CNc2nn3c(-c4cccc(C(=O)N(C)C)c4)cnc3s2)cc1	-	30	.	.	-	-
Cc1cccc(C)c1C(O)c1ncc(-c2cccc(C(F)(F)F)c2)[nH]1 (stereo unspecified)	-	-	.	.	-	-
Cc1cccc(-n2ccc(=O)c(C(=O)Nc3ccc(S(=O)(=O)Nc4onc(C)c4C)cc3)n2)c1	-	36.3	-	-	-	-
COc1ccccc1NS(=O)(=O)c1cc(NC(=O)c2ccc3c(c2)OCCO3)ccc1C	-	30	-	-	-	-
CCN1C(=O)/C(=C/C=C2\N(CC)c3cc(S(=O)(=O)N(C)C)ccc3N2c2ccccc2)SC1=S	-	-	-	-	-	+
N#C/C(=C/c1ccc(N2CCCCC2)o1)C(=O)Nc1ccc(Cl)cc1	-	-	-	-	-	+
Cc1cccc(NC(=O)c2cc(NC(=O)C3CCCCC3C(=O)O)ccc2Cl)n1 (stereo unspecified)	-	-	-	-	-	-
COC(=O)[C@H]1[C@H]2C[C@@H]3c4[nH]c5cc(OC)ccc5c4CCN3C[C@H]2C[C@@H](OC(=O)c2cc(OC)c(OC)c(OC)c2)[C@@H]1OC	-	-	-	-	-	-
Cc1ccccc1C(=O)N1CCC(C(=O)OCc2ccccc2Cl)CC1	-	-	-	-	-	-
Cc1cnc(C(=O)OCC(=O)N(Cc2ccccc2)C(C)C)cn1	-	-	-	-	-	-
COc1cc(CNc2ccc(N3CCCC3)cc2)cc(Cl)c1OC	-	-	-	-	-	+
COc1ccc2nc(C)cc(Nc3ccc(C)cc3)c2c1	-	-	-	-	-	-
Cn1nc(C(C)(C)C)cc1N1C(=O)CCC1(C)C(=O)Nc1ccc2ccccc2c1 (stereo unspecified)	-	23.9	.	.	-	-
Cc1ccsc1CN(C(=O)c1ccccc1)C1CCS(=O)(=O)C1 (stereo unspecified)	-	22	-	-	-	-
CCN1c2ccccc2-c2nc3ccccc3n2C1c1ccncc1 (stereo unspecified)	-	-	-	-	-	-
Cc1ccc(C(=O)Nc2cccc(S(=O)(=O)N3CCCCC3)c2)cc1S(=O)(=O)N1CCOCC1	-	-	-	.	-	-
Cc1ccc(S(=O)(=O)N2CCN(C(=O)c3ccccc3)CC2)cc1	-	-	-	-	-	+
CCn1c2ccccc2c2cc(NC(=O)c3cccc(OC)c3OC)ccc21	-	-	-	-	-	+
CCOC(=O)Cn1c2c(c(=N)c3c1CCC3)CCC2	-	-	-	-	-	-
CCOC(=O)c1ccc(N=c2sc(C(=O)OC)cc(=O)n2Cc2ccc3c(c2)OCO3)cc1	-	-	-	-	-	-
CCCCNC(=O)c1sc(=S)n2c1[nH]c(=O)c1ccc(C(=O)NCCc3ccc(OC)c(OC)c3)cc12	-	-	-	-	45	?
Cc1ccc(NS(=O)(=O)c2cc([N+](=O)[O-])ccc2N/N=C/c2sc(N3CCOCC3)nc2-c2ccccc2)c(C)c1	-	-	-	-	-	+
COc1cc(/C=C/c2nc3ccccc3s2)cc(OC)c1O	-	-	-	-	-	+
CCC(C(=O)N1CCN(S(=O)(=O)c2ccc(F)cc2)CC1)c1ccccc1 (stereo unspecified)	-	-	-	-	-	-
COc1cccc(Nc2ccc(N3CCCCC3)cc2)c1OC	-	-	-	-	89.8	-
C#CC[N+](C)(C)CC#Cc1ccccc1	-	-	-	-	-	+
